ChEMBL document CHEMBL1149910, “2-(6-aryl-3(Z)-hexen-1,5-diynyl)anilines as a new class of potent antitubulin agents” (J Med Chem, 2008)

Columns and labels:
[1] = Inhibition of bovine tubulin polymerization; design: species or system Bos taurus
Method in brief: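 Purified bovine tubulin incubated at 37 °C in buffer containing 20% glycerol and 1 mM GTP, with test compound at 3.6–36 µM. Polymerization followed kinetically by the increase in fluorescence. Colchicine and paclitaxel served as controls.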

[2] = tested on: EKVX; assay: Cytotoxicity against human EKVX cells; assay type: functional
Method in brief: (§1)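 Tested in the NCI in vitro antitumor screening protocol across a tumor cell line panel. GI₅₀ is the concentration producing a 50% reduction in cell growth.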

[3] = tested on: OVCAR-3; assay: Cytotoxicity against human OVCAR-3 cells; assay type: functional; method in brief: as §1
[4] = tested on: MDA-MB-231; assay: Cell cycle arrest in human MDA-MB-231 cells assessed as accumulation of >4N cells at 3.6 uM after 24 hrs by flow cytometry; assay type: functional

Q: What does the source list for Nc1ccccc1C#C/C=C\C#Cc1ccccc1C(F)(F)F?
A: IC50 [1]: 9 µM; GI50 [2]: 0.358 µM; TGI [2]: 12.4 µM; CC50 ([2]; read-out: LC50 (the source's name)): 40.4 µM; GI50 [3]: 0.631 µM; Activity [4]: 31.3%
